# An excerpt weighted towards active compounds, which were near 1.8% of everything screened.
# Runt-SMMHC FRET = Runt domain-CBFb-SMMHC interaction inhibition | inhibition, % at 20 µM | 220,000 tested, 0.74% active | Q01196+Q13951 | Cerulean-Runt/Venus-CBFb-SMMHC FRET ratio 530/480, 1 h;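 active means mean inhibition across duplicate retests at 20 µM reaching about 50%, limit read from the data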;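 further: inhibitors lower the FRET ratio by blocking Runt binding to CBFb-SMMHC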
# Target sequence (Q01196 whole entry, looked up, the tested form may be a part): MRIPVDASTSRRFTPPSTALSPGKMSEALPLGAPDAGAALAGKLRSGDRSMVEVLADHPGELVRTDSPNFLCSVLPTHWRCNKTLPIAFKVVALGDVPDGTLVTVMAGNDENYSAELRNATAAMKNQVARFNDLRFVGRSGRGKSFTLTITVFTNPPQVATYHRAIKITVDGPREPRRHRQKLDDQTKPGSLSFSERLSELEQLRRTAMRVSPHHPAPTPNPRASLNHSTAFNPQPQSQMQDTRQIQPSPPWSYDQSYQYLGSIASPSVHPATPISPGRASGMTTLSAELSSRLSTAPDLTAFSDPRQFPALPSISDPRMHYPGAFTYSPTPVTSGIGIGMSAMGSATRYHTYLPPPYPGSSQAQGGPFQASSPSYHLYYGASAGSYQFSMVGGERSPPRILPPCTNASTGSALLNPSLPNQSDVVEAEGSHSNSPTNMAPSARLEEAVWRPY
# Target sequence (Q13951 whole entry, looked up, the tested form may be a part): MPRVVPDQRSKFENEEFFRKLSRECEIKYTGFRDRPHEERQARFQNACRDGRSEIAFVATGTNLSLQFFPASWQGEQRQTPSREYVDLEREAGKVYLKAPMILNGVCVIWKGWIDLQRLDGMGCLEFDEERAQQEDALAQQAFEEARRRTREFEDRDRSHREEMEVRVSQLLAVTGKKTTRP
# Rce1 inhib = yeast Ras-converting enzyme inhibition; Q03530; yeast membranes, quenched prenylated peptide cleavage fluorescence; calls only; 290,000 tested, 0.27% active;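 active means fall in fluorescence gain of 50% or more versus controls, with final raw signal at or below 3038400; inconclusive means same 50% fall but final raw signal above 3038400; inactive means fall in fluorescence gain under 50%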
# RanGTP-Impb inh = disruptors of Ran-importin-beta complex formation – biochemical, FRET, CFP-Ran, YFP-importin-beta, homogeneous, primary screen; 300,000 tested, 1.1% active; AID 2216; cell-free CFP-Ran/YFP-importin-beta FRET ratio; inhibition, % (test concentration not listed);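 active means more than half of the replicate wells show a fall in the fluorescence ratio signal beyond about 16%, limit read from the data, passing the limit was not always enough; inconclusive means exactly half of the replicate wells pass the set limit; inactive means fewer than half of replicates pass the limit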
# Runt-CBFb FRET = inhibitors of human RUNX1 Runt domain binding to CBFb; Q01196+Q13951; Cerulean-Runt/Venus-CBFb FRET ratio 530/480, 1 h; inhibition, % at 20 µM; 220,000 tested, 0.46% active; AID 1496;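 active means inhibition over about 50% at 20 µM in the single-dose screen, limit read from the data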
#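 Reagent – Venus-CBFb binding partner, 100 nM · Assay system – Cerulean-tagged RUNX1 Runt domain (FRET donor) fusion protein · Input – 100 nM per protein · Incubation – two 1 h room-temperature incubations shielded from light · Measured by – FRET fluorescence · Medium – Tris buffer pH 7.5 with salts and BSA · Benchmarks – unlabeled CBFb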
# Platelet DG rel = modulates dense granule release in human platelets; human platelet-rich plasma, SFLLRN dense granule ATP release, luminescence; 300,000 tested, 0.22% active; inhibition, %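 (compounds screened at 7.5 µM in platelet-rich plasma)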;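 active means mean replicate score, as percent of positive control, at or above 50; inconclusive means mean below 50 but at least one replicate at or above 50; inactive means mean and every replicate below 50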
# Hits are given with their value; i = inactive; ? = inconclusive; nt = no result given; + = active, no number.
SMILES,Runt-SMMHC FRET,Rce1 inhib,RanGTP-Impb inh,Runt-CBFb FRET,Platelet DG rel
Cc1[nH]c2ccc(Br)cc2c(=O)c1CN1CCCCC1,i,i,i,i,i
CC1(C)CCCN(C(=O)c2coc(=O)c(Br)c2)C1,i,+,i,i,i
COCCN(C(=S)Nc1c(C)cccc1C)C(C)c1cccnc1 (stereo not given),i,i,i,i,i
CCOc1c2ccc(C(=O)NCc3ccco3)cc2nn1CCOC,i,+,i,i,i
CCOC(=O)c1c(NC(=O)Cc2cccs2)sc2c1CCCC2,i,i,i,i,i
C=CCNCC(=O)N1N=C(c2ccc3ccccc3c2)CC1c1ccc(OC)cc1 (stereo not given),i,i,i,i,i
O=C(N=C1SC2CS(=O)(=O)CC2N1Cc1ccccc1Cl)C1CCCO1 (stereo not given),nt,i,i,nt,i
O=C(/C=C\Nc1ccc2c(c1)OCO2)c1ccccn1,i,i,i,i,58
C#CCSc1nnc(CNS(=O)(=O)c2ccc(Br)cc2)n1C,nt,i,i,nt,i
COc1cc(C(=O)NCC2(c3ccccc3)CCCC2)cc(OC)c1OC,nt,i,i,nt,i
COc1ccc(-c2ccc(SCC(=O)N3CC(=O)Nc4ccccc43)nn2)cc1,nt,i,i,nt,i
Cc1c(C(=O)NC2CCCCC2C)oc2ccccc12 (stereo not given),nt,i,i,nt,i
CC(=O)N1c2ccc([N+](=O)[O-])cc2NC(=O)CC1C (stereo not given),i,+,?,i,i
CCOc1ccc2nc(NCCCNS(=O)(=O)c3ccccc3)c(C#N)cc2c1,61,i,134,80,i
COc1ccc(OC)c(S(=O)(=O)N2CCC(C(=O)NCCc3ccccc3)CC2)c1,i,i,?,i,i
O=C(/C=C/c1ccccc1)c1ccccc1,i,i,i,i,i
Cc1ccc2c(c1)N(CC(=O)NC1CCCC(C)C1C)C(=O)c1cccnc1O2 (stereo not given),nt,i,i,nt,i
CC(C)CNC(=O)COc1cccc(C(=O)NCc2ccccc2)c1,i,+,i,i,i
N#C/C(=C\c1c[nH]c2ccccc12)C(N)=O,i,i,i,i,i
Cc1csc(NC(=O)c2cc3c(s2)-c2ccccc2OC3)n1,i,i,49,i,i
COc1ccc(CC2(CO)CCN(Cc3nc(C(C)C)cs3)CC2)cc1,i,i,i,i,i
CN(C)NC(=S)Nc1ccc2nc(-c3ccccn3)c(-c3ccccn3)nc2c1,i,i,48,i,i
Cc1cccc(Nc2ccccc2C(=O)OCC(=O)N(C)C2CCS(=O)(=O)C2)c1C (stereo not given),i,+,i,i,i
Cc1ccc(C(=O)CSc2ncnc3ccccc23)o1,77.5,i,nt,i,i
Cc1[nH]c(=O)c(C#N)c(C)c1CCC(=O)Nc1cc(S(C)(=O)=O)ccc1Cl,nt,i,i,nt,i
SMILES,Runt-SMMHC FRET,Rce1 inhib,RanGTP-Impb inh,Runt-CBFb FRET,Platelet DG rel
FC(F)(F)c1cccc(NC(=S)Nc2cccc(NC(=S)Nc3cccc(C(F)(F)F)c3)n2)c1,i,i,14.8,i,i
N=c1c(S(=O)(=O)c2ccc(Cl)cc2)cc2c(=O)n3ccccc3nc2n1CCN1CCOCC1,63,i,i,90,i
CC1(c2nnc(-c3cccc(Cl)c3)o2)CC(c2cccc(F)c2)=NO1 (stereo not given),nt,+,i,nt,i
COc1ccc(/C=N/c2sc3c(c2C#N)CCN(Cc2ccccc2)C3)c(O)c1,i,i,i,i,i
O=C(N/N=C/c1cccs1)[C@H]1C[C@@H]1c1ccccc1,i,i,?,i,i
COC(C[C@H](O)C[C@@H](O)[C@H](C)OCc1ccccc1)OC,i,i,i,i,i
Cc1cc2ncn(CCOc3ccccc3C#N)c2cc1C,i,i,i,i,i
COC(=O)C1=C(C)N(CC2CCCO2)C(=O)C1 (stereo not given),i,i,17,i,i
CCN(CC)CCCN(Cc1cc2cc3c(cc2[nH]c1=O)OCO3)C(=S)NCc1ccco1,i,i,i,i,i
COC(=O)c1ccc2nc(NC(=O)C(C)C)sc2c1,i,i,29.5,i,i
COc1cc(OC)cc(-c2ncc3ccccn23)c1,i,+,i,i,i
Cc1ccc(Nc2nc(-c3ccc(S(=O)(=O)N4CCCC4)cc3)cs2)cc1C,i,i,i,i,i
Cc1cc(N)c(NC2=CC(=O)CC(C)(C)C2)cc1C,i,i,22,i,i
Oc1ccc(/C=C/c2ccc3ccccc3n2)cc1,i,i,i,i,90
COc1ccc(C2OC34CCCCC3C(C#N)(C#N)C2(C#N)C(=N)O4)cc1 (stereo not given),76.8,i,43.3,i,i
C/C(=N/NC(=O)c1ccccc1)c1ccc(NC(=O)C(F)(F)F)cc1,i,i,31,i,i
COc1ccccc1Nc1nc(NCCCCO)nc(N2CCCC2)n1,nt,i,i,nt,i
COc1ccc(CNC(=O)CCCNS(=O)(=O)c2cccc3nonc23)cc1,i,i,63,i,i
COc1ccccc1CCNC(=O)C(=O)NCCC1CCCCN1S(=O)(=O)c1ccccc1 (stereo not given),nt,i,37,nt,i
CC(NC(=O)Cc1ccc([N+](=O)[O-])cc1)c1ccc2c(c1)OCO2 (stereo not given),i,i,i,i,i
Cc1cc(NC(=O)CCN2CCC(C(N)=O)CC2)ccc1Br,i,i,59,i,i
COc1cc(C(=O)NCCCNc2nc3cc(C)c(C)cc3cc2C#N)cc(OC)c1OC,i,i,49.7,nt,i
CC(C)c1ccc(/C=C2\Oc3c(ccc(O)c3CN3CCN(C)CC3)C2=O)cc1,88,i,nt,i,i
COc1ccc(-c2ccc(-c3noc(-c4ccccc4)n3)c(OC)n2)cc1,i,i,30,i,i
COc1ccc2cc(C(=O)c3ccccc3)c(=O)oc2c1,i,i,i,i,i
SMILES,Runt-SMMHC FRET,Rce1 inhib,RanGTP-Impb inh,Runt-CBFb FRET,Platelet DG rel
O=C(c1ccccc1)c1cc2ccccc2oc1=O,nt,i,i,nt,i
COC(C/C=C\[C@H](O)[C@@H](C)OCc1ccccc1)OC,nt,i,i,nt,i
COC(=O)c1ccc(/C=C(\C#N)C(=O)NC(C)c2ccccc2)cc1 (stereo not given),i,nt,nt,i,i
CC(C)CNC(=S)N(CCCO)Cc1cc2cc3c(cc2[nH]c1=O)OCCO3,nt,i,31,nt,i
CCCCC(=O)Nc1cc(NC(=O)CC)ccc1Cl,i,i,i,i,i
CCNC(=S)N1CCCC(C(N)=O)C1 (stereo not given),i,i,i,i,i
CCn1cc(/C=C(\NC(=O)c2ccc(OC)cc2)C(=O)N2CCN(C)CC2)c2ccccc21,nt,i,i,nt,i
Oc1ccc(/C=N/Nc2nccnc2Cl)cc1,i,i,i,i,98.3
